pIC50: −log10 of the molar value.

Assay [1] addresses Glutamate receptor ionotropic, NMDA 2B (Rattus norvegicus) (UniProt Q00960). Put plainly: Displacement of [3H]Ifenprodil from NMDA receptor GluN2B subunit in Wistar rat cerebral cortex at 0.1 uM. The class given is tissue-based.
Assay [2] addresses Glutamate receptor ionotropic, NMDA 2B (Homo sapiens, UniProt Q05586+Q13224). Kind of assay: Inhibition of NMDA receptor GluN2B subunit (unknown origin).
For assay [3], the target named is Glutamate receptor ionotropic, NMDA 2B (Rattus norvegicus, UniProt Q00960). Kind of assay: Displacement of [3H]Ifenprodil from NMDA receptor GluN2B subunit in Wistar rat cerebral cortex. In kind it is tissue-based.
A short description of assay [4]: Antioxidant activity of the compound assessed as inhibition of ABTS radicals after 20 mins by spectrophotometric analysis. In kind it is functional. In a few lines: (§1)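 ABTS radical cation generated from ABTS and potassium persulfate in 0.1 M phosphate buffer pH 7.0, left 16 h in the dark at room temperature. Blank absorbance at 734 nm adjusted to about 1.0. Samples from 2 mM stocks in MeOH/phosphate buffer 1:1. A734 read at room temperature after exactly 20 min. %inhibition = (Ablank − Asample)/Ablank, mean of triplicates.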

Assay [5] can be described thus: Antioxidant activity of the compound assessed as inhibition of ABTS radicals at 33 uM after 20 mins by spectrophotometric analysis. In kind it is functional.
The nature of assay [6]: Antioxidant activity of the compound assessed as inhibition of ABTS radicals at 17 uM after 20 mins by spectrophotometric analysis. In kind it is functional. In a few lines: as §1
The target of assay [7] is Glutamate receptor ionotropic, NMDA 2B (Rattus norvegicus) (UniProt Q00960). Put plainly: Displacement of [3H]Ifenprodil from NMDA receptor GluN2B subunit in Wistar rat cerebral cortex at 10 uM. The class given is tissue-based.
Assay [8] in a line: Antioxidant activity of the compound assessed as inhibition of ABTS radicals at 9 uM after 20 mins by spectrophotometric analysis. In kind it is functional. In a few lines:
as §1

Assay [9] has as its target Glutamate receptor ionotropic, NMDA 2B (Mus musculus) (UniProt Q01097). Kind of assay: Antagonist activity at NMDA receptor GluN2B subunit in FVB mouse CA1 pyramidal neurons assessed as reversible reduction of excitatory post synaptic current amplitude at 50 nM at holding potential of -60 mV measured for 5 mins by patch clamp technique in presence of Mg2+free ACSF relative to control. In kind it is cell-based. Details: scale not given: the % may be the effect or the level left. As to conditions: Pyramidal neuron. In a few lines:
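Whole-cell recordings of NMDA receptor-mediated EPSCs in mouse hippocampal slices, with glycine (10 µM) and bicuculline (5 µM) in the bath. Compound applied for 5 min, then washed out. EPSC amplitude taken as peak minus baseline and measured over 5 min in control and in drug for each neuron. Expressed as % of control, n = 4; unpaired Student's t test.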

For assay [10], the system named is Mus musculus. Put plainly: Anticonvulsant activity in ip dosed sound-induced DBA/2 mouse seizure model assessed as tonus phase latency. In kind it is functional. The note with it: DBA/2, ip. In a few lines: (§2)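 DBA/2 mice (8–12 g, 22–25 days old, either sex), groups of 10. Compound given ip at 0.1 mL/10 g in 50% DMSO/50% saline; vehicle controls. Auditory stimulus (12–16 kHz, 109 dB) applied 30 min later for 60 s or until tonic extension, after 60 s habituation. Latency to and incidence of seizure phases scored; Fisher's exact test. ED50 by Litchfield–Wilcoxon.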

Assay [11] deals with Mus musculus. Put plainly: Anticonvulsant activity in ip dosed sound-induced DBA/2 mouse seizure model assessed as clonus phase latency. In kind it is functional. The note with it: DBA/2, ip. In outline:
as §2

Sequence of Glutamate receptor ionotropic, NMDA 2B (Rattus norvegicus) (Q00960 27-1482 limits assumed): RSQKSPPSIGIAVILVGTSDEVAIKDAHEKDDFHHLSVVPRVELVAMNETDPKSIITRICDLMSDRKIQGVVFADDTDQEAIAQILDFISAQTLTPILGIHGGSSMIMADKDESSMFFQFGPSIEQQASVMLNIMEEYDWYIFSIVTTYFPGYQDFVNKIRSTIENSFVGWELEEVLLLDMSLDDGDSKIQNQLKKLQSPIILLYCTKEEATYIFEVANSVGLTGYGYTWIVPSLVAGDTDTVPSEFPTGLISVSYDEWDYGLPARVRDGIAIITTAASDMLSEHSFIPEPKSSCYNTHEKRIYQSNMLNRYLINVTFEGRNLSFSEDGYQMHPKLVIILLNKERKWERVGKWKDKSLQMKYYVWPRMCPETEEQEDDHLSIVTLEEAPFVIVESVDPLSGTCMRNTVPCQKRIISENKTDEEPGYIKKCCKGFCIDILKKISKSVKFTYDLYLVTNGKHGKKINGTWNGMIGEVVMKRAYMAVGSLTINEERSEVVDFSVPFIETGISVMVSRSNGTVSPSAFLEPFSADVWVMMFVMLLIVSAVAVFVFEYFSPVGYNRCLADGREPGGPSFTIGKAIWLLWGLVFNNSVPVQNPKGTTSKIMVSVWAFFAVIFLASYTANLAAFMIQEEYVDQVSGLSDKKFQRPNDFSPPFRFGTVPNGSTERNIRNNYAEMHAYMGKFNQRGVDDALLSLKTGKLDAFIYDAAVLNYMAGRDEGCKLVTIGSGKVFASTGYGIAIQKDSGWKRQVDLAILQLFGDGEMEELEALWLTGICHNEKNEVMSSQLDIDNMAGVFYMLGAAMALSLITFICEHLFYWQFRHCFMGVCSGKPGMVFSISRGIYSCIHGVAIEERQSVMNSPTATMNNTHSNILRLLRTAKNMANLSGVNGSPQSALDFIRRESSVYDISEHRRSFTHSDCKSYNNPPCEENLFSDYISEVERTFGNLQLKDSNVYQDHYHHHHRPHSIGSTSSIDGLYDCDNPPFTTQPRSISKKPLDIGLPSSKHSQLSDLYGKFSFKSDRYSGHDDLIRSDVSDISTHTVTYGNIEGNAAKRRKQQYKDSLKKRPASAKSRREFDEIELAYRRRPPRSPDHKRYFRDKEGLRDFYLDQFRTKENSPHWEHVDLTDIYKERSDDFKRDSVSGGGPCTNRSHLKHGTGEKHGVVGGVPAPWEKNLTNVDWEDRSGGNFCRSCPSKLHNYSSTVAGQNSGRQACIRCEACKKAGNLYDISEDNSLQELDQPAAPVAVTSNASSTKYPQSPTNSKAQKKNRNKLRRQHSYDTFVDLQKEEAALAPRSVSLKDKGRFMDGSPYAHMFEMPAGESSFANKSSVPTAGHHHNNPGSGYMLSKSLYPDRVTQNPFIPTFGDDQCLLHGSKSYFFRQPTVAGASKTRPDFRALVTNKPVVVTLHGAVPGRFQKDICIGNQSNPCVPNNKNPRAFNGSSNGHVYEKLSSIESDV
Sequence of Glutamate receptor ionotropic, NMDA 2B (Rattus norvegicus, UniProt Q00960) (Q00960 whole entry): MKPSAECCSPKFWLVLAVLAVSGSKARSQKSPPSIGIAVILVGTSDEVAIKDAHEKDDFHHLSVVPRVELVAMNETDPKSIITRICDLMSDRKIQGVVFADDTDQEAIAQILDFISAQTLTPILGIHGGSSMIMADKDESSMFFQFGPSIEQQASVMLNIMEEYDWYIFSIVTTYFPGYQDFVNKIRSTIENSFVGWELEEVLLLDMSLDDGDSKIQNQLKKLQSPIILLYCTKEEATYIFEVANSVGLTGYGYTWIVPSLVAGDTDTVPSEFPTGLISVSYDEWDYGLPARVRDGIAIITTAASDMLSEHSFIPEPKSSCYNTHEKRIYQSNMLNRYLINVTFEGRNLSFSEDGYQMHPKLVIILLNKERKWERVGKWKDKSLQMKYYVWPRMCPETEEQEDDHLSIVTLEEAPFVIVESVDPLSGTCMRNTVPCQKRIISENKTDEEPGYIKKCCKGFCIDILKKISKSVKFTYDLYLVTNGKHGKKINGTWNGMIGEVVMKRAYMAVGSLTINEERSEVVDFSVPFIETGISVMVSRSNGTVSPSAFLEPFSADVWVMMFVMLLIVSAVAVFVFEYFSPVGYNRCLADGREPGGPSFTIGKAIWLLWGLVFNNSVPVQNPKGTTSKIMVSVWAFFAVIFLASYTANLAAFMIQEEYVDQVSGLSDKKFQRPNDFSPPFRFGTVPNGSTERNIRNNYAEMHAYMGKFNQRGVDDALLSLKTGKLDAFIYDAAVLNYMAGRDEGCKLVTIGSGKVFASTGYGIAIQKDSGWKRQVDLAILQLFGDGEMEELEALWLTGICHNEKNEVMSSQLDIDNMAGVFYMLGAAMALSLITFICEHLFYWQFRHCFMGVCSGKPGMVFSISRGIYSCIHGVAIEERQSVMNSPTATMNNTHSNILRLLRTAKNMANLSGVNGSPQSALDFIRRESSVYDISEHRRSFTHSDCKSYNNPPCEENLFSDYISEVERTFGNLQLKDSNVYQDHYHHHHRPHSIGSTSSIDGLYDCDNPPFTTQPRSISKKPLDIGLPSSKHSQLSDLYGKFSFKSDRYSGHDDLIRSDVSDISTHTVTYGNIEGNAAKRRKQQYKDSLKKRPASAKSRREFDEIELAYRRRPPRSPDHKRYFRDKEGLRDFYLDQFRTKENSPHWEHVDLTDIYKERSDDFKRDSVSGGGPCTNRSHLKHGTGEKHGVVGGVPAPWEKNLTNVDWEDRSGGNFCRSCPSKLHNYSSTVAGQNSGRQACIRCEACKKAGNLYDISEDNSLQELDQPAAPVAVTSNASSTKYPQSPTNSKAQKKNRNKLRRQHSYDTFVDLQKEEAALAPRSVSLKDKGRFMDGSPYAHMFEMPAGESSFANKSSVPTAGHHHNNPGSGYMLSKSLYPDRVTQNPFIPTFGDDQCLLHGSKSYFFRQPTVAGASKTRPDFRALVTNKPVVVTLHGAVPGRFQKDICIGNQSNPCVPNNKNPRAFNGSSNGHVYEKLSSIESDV
Sequence of Glutamate receptor ionotropic, NMDA 2B (Mus musculus) (Q01097 whole entry): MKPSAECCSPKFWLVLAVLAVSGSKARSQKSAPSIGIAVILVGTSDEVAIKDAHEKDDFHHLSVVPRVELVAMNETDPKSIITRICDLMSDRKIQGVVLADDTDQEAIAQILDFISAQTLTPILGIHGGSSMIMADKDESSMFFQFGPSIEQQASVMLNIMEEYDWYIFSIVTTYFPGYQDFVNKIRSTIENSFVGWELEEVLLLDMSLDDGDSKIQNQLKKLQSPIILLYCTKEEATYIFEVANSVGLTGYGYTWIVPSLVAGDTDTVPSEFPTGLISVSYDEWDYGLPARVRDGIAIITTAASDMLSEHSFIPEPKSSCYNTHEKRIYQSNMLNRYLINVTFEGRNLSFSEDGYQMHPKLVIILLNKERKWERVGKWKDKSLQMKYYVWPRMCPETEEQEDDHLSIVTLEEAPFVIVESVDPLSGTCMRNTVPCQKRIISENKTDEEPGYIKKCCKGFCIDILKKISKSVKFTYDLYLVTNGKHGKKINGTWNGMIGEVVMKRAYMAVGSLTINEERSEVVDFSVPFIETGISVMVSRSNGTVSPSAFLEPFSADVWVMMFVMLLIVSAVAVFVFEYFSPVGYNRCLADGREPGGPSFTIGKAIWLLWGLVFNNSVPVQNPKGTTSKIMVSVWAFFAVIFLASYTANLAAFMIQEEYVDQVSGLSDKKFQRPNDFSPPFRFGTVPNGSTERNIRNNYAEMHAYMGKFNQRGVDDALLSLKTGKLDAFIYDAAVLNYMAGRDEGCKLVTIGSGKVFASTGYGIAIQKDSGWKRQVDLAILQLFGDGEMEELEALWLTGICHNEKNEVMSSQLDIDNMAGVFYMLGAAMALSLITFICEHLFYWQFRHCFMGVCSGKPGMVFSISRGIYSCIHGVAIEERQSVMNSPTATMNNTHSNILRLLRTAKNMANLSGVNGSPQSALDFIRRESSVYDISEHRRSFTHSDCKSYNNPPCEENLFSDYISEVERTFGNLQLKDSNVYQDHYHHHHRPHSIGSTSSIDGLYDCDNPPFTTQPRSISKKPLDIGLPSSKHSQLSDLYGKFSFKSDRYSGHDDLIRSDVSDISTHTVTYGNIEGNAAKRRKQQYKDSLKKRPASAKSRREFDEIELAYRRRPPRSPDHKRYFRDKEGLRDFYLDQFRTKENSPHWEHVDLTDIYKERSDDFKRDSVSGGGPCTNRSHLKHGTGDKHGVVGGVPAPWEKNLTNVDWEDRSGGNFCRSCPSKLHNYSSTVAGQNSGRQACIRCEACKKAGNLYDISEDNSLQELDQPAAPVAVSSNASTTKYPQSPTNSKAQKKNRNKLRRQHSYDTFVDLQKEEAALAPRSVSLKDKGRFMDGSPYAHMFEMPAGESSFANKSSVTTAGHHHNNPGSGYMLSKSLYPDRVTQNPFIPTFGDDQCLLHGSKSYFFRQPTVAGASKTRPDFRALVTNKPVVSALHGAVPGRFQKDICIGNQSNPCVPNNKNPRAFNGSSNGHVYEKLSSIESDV

With `Nc1ccc2c(C(=O)CN3CCC(Cc4ccc(F)cc4)CC3)c[nH]c2c1`, the inhibition in assay [1] came out at 12%. Regarding `O=C(CN1CCC(Cc2ccccc2)CC1)c1c[nH]c2ccccc12`, in assay [2], the pIC50 was 6.11. With `COc1cc2[nH]cc(C(=O)CN3CCC(Cc4ccccc4)CC3)c2cc1OC`, in assay [1], the inhibition amounted to 1%. In the case of `CS(=O)(=O)Nc1ccc2c(C(=O)CN3CCC(Cc4ccc(F)cc4)CC3)c[nH]c2c1`, in assay [1], the inhibition turned out to be 81%. Also, the pIC50 in assay [3] is 8.03. `O=C(CN1CCC(Cc2ccc(F)cc2)CC1)c1c[nH]c2cc(O)c(O)cc12` displayed an inhibition in [1] of 84%. Also, in assay [3], the negative-log IC50 (pIC50) was 7.52. Regarding `O=C(C(=O)N1CCC(Cc2ccc(F)cc2)CC1)c1c[nH]c2ccc(O)cc12`, the inhibition in assay [1] amounted to 11%. On to `c1ccc2[nH]ccc2c1`, for which the figures for the inhibition entry in assay [4] and in assay [5] were “Dose-dependent effect” and 25.6%, respectively.

As to `O=C(O)/C=C/c1ccc(O)c(O)c1`, the inhibition entry was “Dose-dependent effect” in assay [4], above 93.4% in assay [5] and 71.5% in assay [6].

Turning to `COc1cc2[nH]cc(C(=O)C(=O)N3CCC(Cc4ccccc4)CC3)c2cc1OC`, the inhibition in assay [7] was 9%.

On to `CS(=O)(=O)Nc1ccc2[nH]cc(C(=O)C(=O)N3CCC(Cc4ccc(F)cc4)CC3)c2c1`, for which the inhibition in [1] was found to be 4%. The compound `COc1ccc2c(C(=O)CN3CCC(Cc4ccc(F)cc4)CC3)c[nH]c2c1` yielded an inhibition in assay [7] of 82%. Regarding `O=C(C(=O)N1CCC(Cc2ccccc2)CC1)c1c[nH]c2cc(O)c(O)cc12`, the inhibition in assay [1] came out at 40%.

As for `Oc1ccc2cc[nH]c2c1`, the inhibition in assay [8] was 83%; in assay [4], “Dose-dependent effect”; in assay [5], above 89.8%. For the compound `O=C(CN1CCC(Cc2ccc(F)cc2)CC1)c1c[nH]c2ccc(O)cc12`, in [1], the inhibition is 60%. Besides, the negative-log IC50 (pIC50) in assay [3] is 7.29. `CS(=O)(=O)Nc1ccc2[nH]cc(C(=O)CN3CCC(Cc4ccc(F)cc4)CC3)c2c1` came in with an inhibition in assay [1] of 10%. For `Oc1ccc2[nH]ccc2c1`, the figures for the inhibition in assay [8], in [4] and in assay [5] were 79.8%, “Dose-dependent effect” and above 90.1%, respectively. Consider `O=C(O)c1cc(O)c(O)c(O)c1`, for which the inhibition in [8] was 61.6%; in assay [4], “Dose-dependent effect”; in [5], above 93.9%; in assay [6], above 94.1%. `O=C(CN1CCC(Cc2ccc(F)cc2)CC1)c1c[nH]c2cc(O)ccc12`: the inhibition in assay [1] was determined as 82%. In assay [3], this compound showed a negative logarithm of the IC50 (pIC50) of 8.04.

On to `Oc1cc2cc[nH]c2cc1O`, for which the inhibition is 54.4% in [8], “Dose-dependent effect” in assay [4] and above 84.4% in assay [6].

For the compound `COc1ccc2[nH]cc(C(=O)CN3CCC(Cc4ccc(F)cc4)CC3)c2c1`, in [7], the inhibition worked out at 73%. `O=C(CN1CCC(Cc2ccccc2)CC1)c1c[nH]c2cc(O)c(O)cc12`: in assay [9], the Activity was determined as 57%. This compound also displayed an inhibition in assay [1] of 91%. The ED50 in the assay with Mus musculus [10] is 76.7 µmol/kg; in the assay on Mus musculus [11] it was 89.4 µmol/kg. Also, in assay [3], the pIC50 was 8.26. With `Nc1ccc2[nH]cc(C(=O)CN3CCC(Cc4ccc(F)cc4)CC3)c2c1`, the inhibition in assay [1] was determined as 33%. The compound `O=C(C(=O)N1CCC(Cc2ccc(F)cc2)CC1)c1c[nH]c2cc(O)ccc12` returned an inhibition in assay [1] of 61%. In assay [3], this compound had a pIC50 of 7.70. `COc1ccc2[nH]cc(C(=O)C(=O)N3CCC(Cc4ccc(F)cc4)CC3)c2c1` gave an inhibition in assay [7] of 35%. `O=C(C(=O)N1CCC(Cc2ccc(F)cc2)CC1)c1c[nH]c2cc(O)c(O)cc12` had an inhibition in assay [1] of 38%.

`CS(=O)(=O)Nc1ccc2c(C(=O)C(=O)N3CCC(Cc4ccc(F)cc4)CC3)c[nH]c2c1` registered an inhibition in [1] of 67%. In addition, the pIC50 in assay [3] is 7.74. In turn, `COc1ccc2c(C(=O)C(=O)N3CCC(Cc4ccc(F)cc4)CC3)c[nH]c2c1` returned an inhibition in assay [1] of 27%.

The record behind these values is ChEMBL document CHEMBL3102802, “Synthesis, modelling and biological characterization of 3-substituted-1H-indoles as ligands of GluN2B-containing N-methyl-d-aspartate receptors” (Bioorg Med Chem, 2014).
